Reference: ChEMBL document CHEMBL4382230, “Structure-activity relationships, biological evaluation and structural studies of novel pyrrolonaphthoxazepines as antitumor agents” (Eur J Med Chem, 2019)
Values after ≈ are worked out from the molar mass of the structure shown. Active and inactive are the calls of the source. The calls are words filed in the database; no cut-off is given here.

Assays:
NIH3T3 [1] = experiment: Cytotoxicity against mouse NIH/3T3 cells harboring MDR G185 after 48 hrs by MTT assay; format: functional, cell-based; settings: NIH3T3, 48 h
How it was run: (§1)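 Cells seeded at 12,000 to 17,000 per well depending on line, incubated overnight, then given serial dilutions of ligand for 48 h. MTT at 2.5 mg/mL added for 4 h at 37 °C, formazan solubilized overnight (10% SDS, 45% dimethylformamide, pH 5.5), absorbance read at 595/690 nm. IC50 from log-dose response curves; mean ± SE of three independent assays.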

NB-4 [2] = experiment: Induction of differentiation in human NB4 cells at 500 nM after 24 hrs in presence of ATRA by CD11c staining-based flow cytometric analysis; format: functional, cell-based
How it was run: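 NB4 exposed to 0.5 μM compound together with 1 μM ATRA for 24 h. Cells stained with PE-conjugated CD11c (mouse IgG1-PE control) for 1 h at 4 °C in the dark, washed, resuspended in PBS with propidium iodide (0.25 μg/mL), then analysed by flow cytometry. Biological triplicates, mean ± S.E.M.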

Tubulin (Homo sapiens) [3] = molecular target: T1, Tubulin (Homo sapiens) (UniProt P68371+Q9H4B7+P0DPH7+P68366+Q13509+Q71U36+P04350+Q3ZCM7+P07437+P68363+Q9BQE3+Q6PEY2+Q13885+Q9BVA1+Q9BUF5); experiment: Binding affinity to tubulin (unknown origin) by analytical ultracentrifugation
[4] = Apparent solubility of compound in sodium phosphate buffer at 15 uM after 20 mins; format: physicochemical
[5] = Ratio of IC50 for human A2780AD cells to IC50 for human A2780 cells; format: functional
How it was run: (§2)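 Relative resistance: IC50 in the P-gp overexpressing resistant line divided by IC50 in the parental line. Both IC50s came from the 48 h MTT assay (serial dilutions, absorbance at 595/690 nm, log-dose response curves, three independent assays).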

NIH3T3 [6] = experiment: Cytotoxicity against mouse NIH/3T3 cells after 48 hrs by MTT assay; format: cell-based; settings: NIH3T3, 48 h; how it was run: as §1
Tubulin (Homo sapiens) [7] = molecular target: T1, Tubulin (Homo sapiens); experiment: Inhibition of tubulin (unknown origin) polymerization at 27.5 uM measured over 70 mins by turbidity method; format: protein-complex assay
How it was run: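 Tubulin at 25 µM in GAB buffer (10 mM sodium phosphate, 30% glycerol, 1 mM EGTA, 6 mM MgCl2, 1 mM GTP, pH 6.7) with 27.5 µM compound or DMSO vehicle. Turbidity is read at 355 nm for 70 min at 37 °C. Data are normalized to the initial stable absorbance plateau to correct for compound absorbance.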

HCC827 [8] = experiment: Cytotoxicity against human HCC827 cells assessed as reduction in cell survival at 0.1 to 10 uM after 18 hrs by MTT assay; format: functional, cell-based
How it was run: (§3)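 Seeded at 2,500 cells/well in medium with 10% serum. After adhesion, exposed to 0.1, 1 and 10 μM in medium with 5% serum for 18 h. Medium then replaced with fresh medium containing 1.2 mM MTT for 4 h; formazan dissolved in DMSO, absorbance at 540 nm. Results given as % of basal response.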

HL-60 [9] = experiment: Cytotoxicity against human HL60 cells assessed as reduction in cell viability after 72 hrs by alamar blue assay; format: functional, cell-based; settings: HL-60, 72 h
How it was run: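 HL-60 at 300,000 cells/ml treated in triplicate with compound or vehicle (0.1% v/v DMSO) for 72 h. Cells then incubated in 10% (v/v) AlamarBlue and fluorescence read at excitation 544 nm, emission 590 nm. IC50 is the mean of at least three separate determinations.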

PC-9 = experiment: Cytotoxicity against human PC9 cells assessed as reduction in cell survival at 0.1 to 10 uM after 18 hrs by MTT assay; format: functional, cell-based; how it was run: as §3
A2780 = experiment: Cytotoxicity against human A2780 cells after 48 hrs by MTT assay; format: functional, cell-based; settings: A2780, 48 h; how it was run: as §1
A549 = experiment: Cytotoxicity against human A549 cells assessed as reduction in cell survival at 0.1 to 10 uM after 18 hrs by MTT assay; format: functional, cell-based; how it was run: as §3
NB-4 [10] = experiment: Cell cycle arrest in human NB4 cells assessed as accumulation of cells at G1 phase after 24 hrs by propidium iodide staining-based flow cytometric analysis; format: functional
How it was run: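 NB4 cultured at 37 °C, 5% CO2 in RPMI-1640 with 10% heat-inactivated FBS. Treated at 50 and 100 nM, 1 and 10 μM for 24 h. Cells fixed/permeabilized in 70% ethanol overnight at 4 °C, then given RNase and 20 μg/ml PI for 30 min. Doublets excluded, 20,000 events per sample; cell-cycle phase distribution analysed.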

HCC827 [11] = experiment: Cytotoxicity against human HCC827 cells assessed as reduction in cell survival at 0.1 to 10 uM after 50 to 60 hrs by MTT assay; format: functional, cell-based
HL-60 [12] = experiment: Cell cycle arrest in human HL60 cells assessed as accumulation of cells at G2/M phase at 10 uM after 24 hrs by propidium iodide staining-based flow cytometric analysis; format: functional
How it was run: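 HL-60 exposed to 10 μM for 24 h, vehicle 0.1% DMSO. Cells plated at 2×10^5 cells/mL, stained in PBS with 0.1% sodium citrate, 0.1% NP40 and propidium iodide for 30 min at room temperature in the dark. DNA content by flow cytometry; G2/M fraction reported.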

GISTT1 = experiment: Cytotoxicity against human GISTT1 cells assessed as reduction in cell viability at 1 uM after 48 hrs by alamar blue assay; format: functional, cell-based
How it was run: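 GIST-T1 seeded at 4000 cells/well, exposed to 1 or 10 μM for 48 h; viability read by AlamarBlue.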

B16-F10 = experiment: Cytotoxicity against mouse B16F10 cells assessed as reduction in cell survival at 0.1 to 10 uM after 18 hrs by MTT assay; format: functional, cell-based; how it was run: as §3
[13] = Ratio of IC50 for mouse NIH/3T3 cells harboring MDR G185 to IC50 for mouse NIH/3T3 cells; how it was run: as §2
[14] = Cytotoxicity against human A2780AD cells after 48 hrs by MTT assay; format: functional, cell-based; how it was run: as §1
Tubulin (Homo sapiens) [15] = molecular target: T1, Tubulin (Homo sapiens); experiment: Displacement of podophyllotoxin from tubulin (unknown origin) by ultracentrifugation method; format: protein-complex assay
B16-F1 = experiment: Cytotoxicity against mouse B16-F1 cells assessed as reduction in cell survival at 0.1 to 10 uM after 18 hrs by MTT assay; format: functional, cell-based; how it was run: as §3
[16] = Solubility of compound in pH 7.4 aqueous solution after 12 hrs by HPLC analysis; format: physicochemical
How it was run: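 Water solubility at pH 7.4 measured by HPLC analysis.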

## CC(=O)OC1=C(c2cccc3cccnc23)Oc2cc3ccccc3cc2-n2cccc21
NIH3T3 [1]
  IC50: 68 nM
NB-4 [2]
  Activity: Active
Tubulin (Homo sapiens) [3]
  Kb: 115 ×10⁷ /M
[4]
  solubility at 20 min, 15 µM: 0.36 µM (≈ 0.151 µg/mL)
[5]
  Ratio IC50: 1.03
NIH3T3 [6]
  IC50: 34 nM
Tubulin (Homo sapiens) [7]
  inhibition: Active
HCC827 [8]
  Activity: Active
HL-60 [9]
  IC50: 263 nM
PC-9
  Activity: Active
A2780
  IC50: 76 nM
A549
  Activity: Active
NB-4 [10]
  Activity: Dose-dependent effect
HCC827 [11]
  Activity: inactive
HL-60 [12]
  Activity: Active
GISTT1
  Activity: Active
B16-F10
  Activity: Active
[13]
  Ratio IC50: 2
[14]
  IC50: 79 nM
Tubulin (Homo sapiens) [15]
  inhibition: Active
B16-F1
  Activity: Active

## CCc1ccc2cccc(C3=C(OC(=O)N(CC)CC)c4cccn4-c4cc5ccccc5cc4O3)c2n1
HL-60 [12]
  Activity: Active

## COC(=O)Nc1nc2ccc(C(=O)c3cccs3)cc2[nH]1 [NOCODAZOLE]
[16]
  solubility at 12 h: < 1000 µg/mL

## CC(=O)NC1=C(c2cccc3ccccc23)Oc2cc3ccccc3cc2-n2cccc21
HL-60 [12]
  Activity: Active

## CN(C)C(=O)OC1=C(c2cccc3cccnc23)Oc2cc3ccccc3cc2-n2cccc21
HL-60 [9]
  IC50: 300 nM
GISTT1
  Activity: Active

## CC(=O)O[C@H]1C(=O)[C@@]2(C)[C@H]([C@H](OC(=O)c3ccccc3)[C@]3(O)C[C@H](OC(=O)[C@H](O)[C@@H](NC(=O)c4ccccc4)c4ccccc4)C(C)=C1C3(C)C)[C@]1(OC(C)=O)CO[C@@H]1C[C@@H]2O [PACLITAXEL]
NIH3T3 [1]
  IC50: 4880 nM
[5]
  Ratio IC50: 212.12
NIH3T3 [6]
  IC50: 25 nM
A2780
  IC50: 3.3 nM
[13]
  Ratio IC50: 195
[14]
  IC50: 700 nM

## O=C1c2cccn2-c2cc3ccccc3cc2OC1c1cccc2ncccc12 (configuration not stated)
HL-60 [9]
  IC50: 2770 nM

## CC(=O)OC1=C(c2cnc3ccccc3c2)Oc2cc3ccccc3cc2-n2cccc21
HCC827 [8]
  Activity: inactive
HL-60 [9]
  IC50: 6460 nM
PC-9
  Activity: inactive
A549
  Activity: inactive
HCC827 [11]
  Activity: inactive
HL-60 [12]
  Activity: Active
B16-F10
  Activity: inactive
B16-F1
  Activity: inactive

## CCN(CC)CCCC(C)NC(=O)OC1=C(c2cccc3cccnc23)Oc2cc3ccccc3cc2-n2cccc21 (configuration not stated)
NIH3T3 [1]
  IC50: 2500 nM
Tubulin (Homo sapiens) [3]
  Kb: 114 ×10⁷ /M
[4]
  solubility at 20 min, 15 µM: 2.89 µM (≈ 1.62 µg/mL)
[5]
  Ratio IC50: 0.71
NIH3T3 [6]
  IC50: 2300 nM
Tubulin (Homo sapiens) [7]
  inhibition: Active
A2780
  IC50: 1900 nM
HL-60 [12]
  Activity: Active
[13]
  Ratio IC50: 1.08
[14]
  IC50: 1350 nM
Tubulin (Homo sapiens) [15]
  inhibition: Active

## CC[C@]1(O)C[C@@H]2CN(CCc3c([nH]c4ccccc34)[C@@](C(=O)OC)(c3cc4c(cc3OC)N(C)[C@H]3[C@@](O)(C(=O)OC)[C@H](OC(C)=O)[C@]5(CC)C=CCN6CC[C@]43[C@@H]65)C2)C1 [VINBLASTINE]
NIH3T3 [1]
  IC50: 70.4 nM
[5]
  Ratio IC50: 88
NIH3T3 [6]
  IC50: 1 nM
A2780
  IC50: 0.5 nM
[13]
  Ratio IC50: 70.4
[14]
  IC50: 44 nM

## CCN(CC)CCCC(C)NC(=O)OC1=C(c2cccc3ccccc23)Oc2cc3ccccc3cc2-n2cccc21 (configuration not stated)
HL-60 [12]
  Activity: Active

## O=C1c2cccn2-c2cc3ccccc3cc2OC1c1cccc2cccnc12 (configuration not stated)
HL-60 [9]
  IC50: 1080 nM

## CCN(CC)C(=O)OC1=C(c2cccc3cccnc23)Oc2cc3ccccc3cc2-n2cccc21
HL-60 [9]
  IC50: 4580 nM

## COc1cc2c(c(OC)c1OC)-c1ccc(OC)c(=O)cc1[C@@H](NC(C)=O)CC2 [COLCHICINE]
NIH3T3 [1]
  IC50: 1120 nM
[5]
  Ratio IC50: 38.2
NIH3T3 [6]
  IC50: 25 nM
A2780
  IC50: 13.1 nM
[13]
  Ratio IC50: 44.7
[14]
  IC50: 500 nM

## CC(=O)OC1=C(c2cccc3cnccc23)Oc2cc3ccccc3cc2-n2cccc21
NIH3T3 [1]
  IC50: 876 nM
Tubulin (Homo sapiens) [3]
  Kb: 16 ×10⁷ /M
[4]
  solubility at 20 min, 15 µM: 0.22 µM (≈ 0.0921 µg/mL)
[5]
  Ratio IC50: 2.69
NIH3T3 [6]
  IC50: 375 nM
Tubulin (Homo sapiens) [7]
  inhibition: Active
A2780
  IC50: 301 nM
[13]
  Ratio IC50: 2.33
[14]
  IC50: 810 nM
Tubulin (Homo sapiens) [15]
  inhibition: Active
